The source made the active and inactive calls. The calls are words filed in the database; no cut-off is given here.
Experiments:
[1] = Metabolic stability in human intestine microsomes assessed as half life at 2.5 uM measured upto 120 mins in presence of NADPH by LC-MS analysis; format: ADME, Microsome; conditions: 2 h
Summary of the method: (§1)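 2.5 μM compound at 37 °C in 50 mM potassium phosphate pH 7.4 with 3 mM MgCl2, 1 mM EDTA and an NADPH regenerating system. […] Sampled at 0–120 min in 20-min steps, acetonitrile quench, LC-MS of parent. T1/2 from one-phase exponential decay fit.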

[2] = Drug metabolism in C57BL/6 mouse assessed as psilocin formation at 1 mg/kg, iv measured upto 24 hrs by LC-MS analysis; format: ADME, organism-based; conditions: in vivo
Mus musculus [3] = test: Anxiolytic activity in non-stressed mouse assessed as reduction in marble-burying behavior by measuring decrease in number of buried marbles at 10 mg/kg, po measured after 1 day; format: functional, organism-based
[4] = Metabolic stability in human liver microsomes assessed as half life at 2.5 uM measured upto 120 mins in presence of NADPH by LC-MS analysis; format: ADME, Microsome; conditions: for t1/2: microsomes, 2 h, 2.5 µM; summary of the method: as §1
[5] = Drug metabolism in human liver microsomes assessed as psilocin formation at 2.5 uM after 120 mins by LC-MS analysis; format: ADME, Microsome; conditions: 2 h
Summary of the method: (§2)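 2.5 μM compound in 50 mM potassium phosphate pH 7.4 with 3 mM MgCl2, 1 mM EDTA and an NADPH regenerating system. Incubated at 37 °C with human liver or intestinal S9 or microsomes (400 μg/mL protein) or 10% human AB serum. Acetonitrile quench, then LC-MS; psilocin concentration read at 120 min.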

[6] = Drug metabolism in human intestine S9 fraction assessed as psilocin formation at 2.5 uM after 120 mins by LC-MS analysis; format: ADME, subcellular; conditions: s9, 2 h; summary of the method: as §2
[7] = Drug metabolism in human serum assessed as psilocin formation at 2.5 uM after 120 mins by LC-MS analysis; format: ADME, cell-free; conditions: 2 h; summary of the method: as §2
[8] = Drug metabolism in C57BL/6 mouse assessed as psilocin formation at 10 mg/kg, po measured after 8 hrs by LC-MS analysis; format: ADME, organism-based; conditions: in vivo
[9] = Drug metabolism in human liver S9 fraction assessed as psilocin formation at 2.5 uM after 120 mins by LC-MS analysis; format: ADME, subcellular; conditions: s9, 2 h; summary of the method: as §2
[10] = Drug metabolism in po dosed C57BL/6 mouse assessed as psilocin formation measured upto 24 hrs by LC-MS analysis; format: ADME, organism-based; conditions: in vivo, dose 1-10 mg/kg
[11] = Metabolic stability in human intestine S9 fraction assessed as half life at 2.5 uM measured upto 120 mins in presence of NADPH by LC-MS analysis; format: ADME, subcellular; conditions: s9, 2 h; summary of the method: as §1
[12] = Drug metabolism in human intestine microsomes assessed as psilocin formation at 2.5 uM after 120 mins by LC-MS analysis; format: ADME, Microsome; conditions: 2 h; summary of the method: as §2
Mus musculus [13] = test: Psychedelic activity in mouse assessed as head-twitch response at 1 mg/kg, po measured after 15 to 30 mins; format: functional, organism-based; conditions: time 15-30 min
Summary of the method: (§3)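 C57BL/6 mice, singly housed for 2 days, with 30-min predose chamber acclimation. Single oral 1 mg/kg dose from 100 mM DMSO stock diluted in 0.9% saline; vehicle 1% DMSO in saline. Video-recorded after dosing; head twitches scored blind per 15-min interval (reference time course) or for the 15–30 min window. n = 2–4; one-way ANOVA.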

[14] = Metabolic stability in human liver S9 fraction assessed as half life at 2.5 uM measured upto 120 mins in presence of NADPH by LC-MS analysis; format: ADME, subcellular; conditions: for t1/2: s9, 2 h, 2.5 µM; summary of the method: as §1
[15] = Metabolic stability in human serum assessed as half life at 2.5 uM measured upto 120 mins in presence of NADPH by LC-MS analysis; format: ADME, cell-free; conditions: 2 h; summary of the method: as §1
[16] = Drug metabolism in C57BL/6 mouse assessed as psilocin formation at 10 mg/kg, po measured at 24 hrs by LC-MS analysis; format: ADME, organism-based; conditions: in vivo
Mus musculus [17] = test: Anxiolytic activity in non-stressed mouse assessed as reduction in marble-burying behavior by measuring decrease in number of buried marbles at 10 mg/kg, po measured upto 7 days; format: functional, organism-based; conditions: time <= 7.0 day
Mus musculus [18] = test: Psychedelic activity in mouse assessed as head-twitch response at 1 mg/kg, po measured upto 90 mins; format: functional, organism-based; summary of the method: as §3
Mus musculus [19] = test: Anxiolytic activity in mouse assessed as reduction in MCSP induced marble-burying behavior by measuring decrease in number of buried marbles at 1 mg/kg, po measured upto 7 days; format: functional, organism-based; conditions: time <= 7.0 day
Summary of the method: (§4)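 Mixed-sex C57BL/6 mice, singly housed. Stress group: 7-day mild chronic stress paradigm with corticosterone 25 μg/mL in 1% ethanol drinking water plus daily 30-min restraint over the last 5 days; controls unstressed. Single oral dose in saline with 1% DMSO at 2.5 μL/g, given 24 h after stress. 10 marbles on 5 cm bedding; % buried over 20 min on days 1 and 7. Ordinary one-way ANOVA; n = 6–11.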

[20] = Anxiolytic activity in non-stressed mouse assessed as reduction in marble-burying behavior by measuring decrease in number of buried marbles at 1 mg/kg, po measured upto 7 days; format: toxicity, organism-based; conditions: in vivo, 168 h, time < 7 day; summary of the method: as §4
[21] = Drug metabolism in C57BL/6 mouse assessed as psilocin AUC(0 to last) at 3 mg/kg, po measured upto 24 hrs by LC-MS analysis; format: ADME, organism-based; parameters: time < 24 hrs, dose 3 mg/kg, route po; conditions: in vivo
[22] = Drug metabolism in C57BL/6 mouse assessed as psilocin AUC(0 to last) at 10 mg/kg, po measured upto 24 hrs by LC-MS analysis; format: ADME, organism-based; parameters: dose 10 mg/kg, time < 24 hrs, route po; conditions: in vivo
[23] = Drug metabolism in C57BL/6 mouse assessed as psilocin Cmax at 3 mg/kg, po measured upto 24 hrs by LC-MS analysis; format: ADME, organism-based; parameters: dose 3 mg/kg, time < 24 hrs, route po; conditions: in vivo
[24] = Drug metabolism in C57BL/6 mouse assessed as psilocin Cmax at 10 mg/kg, po measured upto 24 hrs by LC-MS analysis; format: ADME, organism-based; parameters: time < 24 hrs, dose 10 mg/kg, route po; conditions: in vivo

| Structure (SMILES) | t1/2 [1] [min] | Drug metabolism [2] | Activity (Mus musculus [3]) | t1/2 [4] [min] | Drug metabolism [5] [µM] | Drug metabolism [6] [µM] | Drug metabolism [7] [µM] | Drug metabolism [8] | Drug metabolism [9] [µM] | Drug metabolism [10] | t1/2 [11] [min] | Drug metabolism [12] [µM] | Activity (Mus musculus [13]) | t1/2 [14] [min] | t1/2 [15] [min] | also measured |
| --- | --- | --- | --- | --- | --- | --- | --- | --- | --- | --- | --- | --- | --- | --- | --- | --- |
| CN(C)CCc1c[nH]c2cccc(OC(=O)CC3CC3)c12 | 62 | Metabolite_Detected | Active | 1 | 1.89 | 1.384 | 0.778 | Metabolite_Notdetected | 1.343 | Dose-Dependent Effect | 104 | 0.927 | Active | 3 | 1 |  |
| CCCCC(=O)OCOc1cccc2[nH]cc(CCN(C)C)c12 | 112 | Metabolite_Detected |  | 4 | 0.132 | 0.055 | 0 | Metabolite_Notdetected | 0.07 | Dose-Dependent Effect | 39 | 0.081 |  | 5 | 3 |  |
| CN(C)CCc1c[nH]c2cccc(OC(=O)OCc3ccccc3)c12 | 211 | Metabolite_Detected |  | 113 | 0.114 | 0.044 | 0 |  | 0.084 | Dose-Dependent Effect | 529 | 0.038 |  |  |  | Drug metabolism [16]: Metabolite_Detected |
| CCCC(=O)OCOc1cccc2[nH]cc(CCN(C)C)c12 | 74 |  |  | 3 | 0.073 | 0.018 | 0 | Metabolite_Notdetected | 0.012 | Dose-Dependent Effect | 241 | 0.043 | inactive | 4 | 2 |  |
| CN(C)CCc1c[nH]c2cccc(OC(=O)c3c(F)c(F)c(F)c(F)c3F)c12 | 32 |  |  | 1 | 2.554 | 0.533 | 0.45 | Metabolite_Notdetected | 1.244 | Dose-Dependent Effect | 56 | 0.786 | Active | 1 | 0.7 |  |
| CN(C)CCc1c[nH]c2cccc(OC(=O)OCC3CC3)c12 | 271 | Metabolite_Detected |  | 4 | 1.929 | 0.224 | 0.361 |  | 1.177 | Dose-Dependent Effect | 327 | 0.157 | inactive | 9 | 3 | Drug metabolism [16]: Metabolite_Detected |
| CN(C)CCc1c[nH]c2cccc(OC(=O)SCc3ccccc3)c12 | 71 | Metabolite_Detected | Active |  | 2.105 | 0 | 0.385 | Metabolite_Notdetected | 1.233 | Dose-Dependent Effect | 50 | 0.156 | Active |  | 14 | half-life at 2.5 µM ([4]; liver microsomes): 6 min; Activity (Mus musculus [17]): Active; half-life at 2.5 µM ([14]; liver S9 fraction): 5 min |
| CN(C)CCc1c[nH]c2cccc(OP(=O)(O)O)c12 [PSILOCYBIN] | 195 |  |  |  | 0 | 0.621 | 0 | Metabolite_Notdetected | 0 | Dose-Dependent Effect |  | 0.172 |  |  |  | Activity (Mus musculus [18]): Active; Activity (Mus musculus [19]): Active; Activity [20]: Non-Toxic; AUClast [21]: 84.4 ng·h/mL; AUClast [22]: 397.3 ng·h/mL; Cmax [23]: 52.9 ng/mL; Cmax [24]: 243 ng/mL |
| COc1ccc(C(=O)Oc2cccc3[nH]cc(CCN(C)C)c23)cc1 | 315 | Metabolite_Detected | Active | 17 | 2.718 | 0.114 | 1.097 | Metabolite_Notdetected | 1.95 | Dose-Dependent Effect | 132 | 0.041 | Active | 21 | 1 | Activity (Mus musculus [17]): Active |
